From the EternaBench riboswitch data

Test system: MS2 coat protein
Assay: apparent Kd, MS2 coat protein; higher = weaker binding; RNA-MaP array
Procedure, shortened: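 Apparent Kd values come from the median of binding-curve fits to single clusters. To obtain them, designed RNAs transcribed on an Illumina sequencing chip from sequenced DNA templates were incubated at room temperature with fluorescently labeled MS2 coat protein at 1.5 nM to 3 μM, with or without input ligand, for 0.8–1.5 h at the lowest and 10–20 min at the highest concentrations. Designs measured on fewer than 10 clusters were excluded.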

[1] = designed as: ON switch for flavin mononucleotide, no ligand
[2] = ligand present: flavin mononucleotide, designed as: ON switch for flavin mononucleotide
[3] = designed as: OFF switch for flavin mononucleotide, no ligand
[4] = ligand present: flavin mononucleotide, designed as: OFF switch for flavin mononucleotide
[5] = designed as: ON switch for tryptophan, no ligand
[6] = ligand present: tryptophan, designed as: ON switch for tryptophan

Sequence | apparent Kd [3] | apparent Kd [4] | also measured
AAACACAACCAGAAGGCCAAAACAUGAGGAUCACCCAUGUAGAUAAGAAGAGUAAGCACUGUCAUGGAGGAUAUGGGUCAAAAC |  |  | apparent Kd [1]: 20.8 nM; apparent Kd [2]: 7.12 nM
GCAAUAACAGCAGGAUAUCGUCUCACAUGAGGAUCACCCAUGUUACUAAGUGGCUACUAGGAUUACGAGAAGGGCUGUCCACGC | 10.7 nM | 7.78 nM | 
CACUGGUACGAGAAGGCACCUGAAGUUGAGAAGUGAGGAUAUCGAAAUAAACACAUGAGGAUCACCCAUGUGAUCCAAGGACGA | 121 nM | 91.6 nM | 
UUAUUGGUAGGAUAUACAUGAGGAUCACCCAUGUGUCACGCAAAUUAGUAUGUCAAAUGUAGAAGGACCAAAUA | 20.5 nM | 30.2 nM | 
UCAUCACAUGAGGAUCACCCAUGUCGUAGGUGAUCAGGAUAUGCCUAUGCCUCCAUGGCGGCAGAAGGGAUGCGGG |  |  | apparent Kd [1]: 795 nM; apparent Kd [2]: 603 nM
CAGAGACAUGAGGAUCACCCAUGUUGAGAUACCAGCUUGGUAUCGAGCCCUUGGCAGCUCGCCCAUCGUCUAUAUCAGCCUGAGC |  |  | apparent Kd (designed as: ON switch for theophylline, no ligand): 16.5 nM; apparent Kd (ligand present: theophylline, designed as: ON switch for theophylline): 20.2 nM
GGCGUAUCAGGAUAUGCGUUUUGAGACAUGAGGAUCACCCAUGUCCUUAGCUCAGUUAAAGCAGAAGGGAUUAUUA | 16.9 nM | 34.1 nM | 
GACCGUGUCAAUCAUCAUCAACAUGAGGAUCACCCAUGUACCAAGGAUAUCUCGCACUACAAGUCAGAGAAGGUGGGUUUACUC |  |  | apparent Kd [1]: 241 nM; apparent Kd [2]: 152 nM
GUUAGUUGUGAGGAUAUUCAGAGAUCUCGAUCAGAAGAAGGCACUACAUGAGGAUCACCCAUGUAGAUUCUUAU | 5.25 nM | 8.88 nM | 
UAUCGCGCGGCGGCCGCCACUAAUGGCAGAUCUGUCGACUAACAUGAGGAUCACCCAUGUCUAACUAGGACCGGGCCCAAGUUGU |  |  | apparent Kd [5]: 47.5 nM; apparent Kd [6]: 40.2 nM
AUGGUCUCUUAAGGAUAUAGCUAUACAGAGCGCACGUAGGUUAAAUACAUGAGGAUCACCCAUGUCUAGAAGGUAAGUACCGGA |  |  | apparent Kd [1]: 11.6 nM; apparent Kd [2]: 11.1 nM
GAGAGAAAGCCAGGAUAUUAGAACUAGGCACAUGAGGAUCACCCAUGUGGUGAUGAUCAUAAGACUAAGAAGGGGCACCGGAUU |  |  | apparent Kd [1]: 521 nM; apparent Kd [2]: 450 nM
UAAGAAUCAGGAUAUACAGAAAGAUCAACAAAGAGCCAUAAACAUGAGGAUCACCCAUGUAGAAGGGAACAAAU | 8.14 nM | 7.77 nM | 
GGGGGUUGGACAGGAUAUAGAGGUCUCGUGUGGAGAUGCACAACGACAUGAGGAUCACCCAUGUGCUAGAAGGGUCUGCGAUAG |  |  | apparent Kd [1]: 19.3 nM; apparent Kd [2]: 16.1 nM
AAGGGUCAACAGAAGGUUGUCGAACAUUGCGCCAAAGGAUAUGUCUACCGUUUAAGCGUUCGUCACAUGAGGAUCACCCAUGUU |  |  | apparent Kd [1]: 26.8 nM; apparent Kd [2]: 18.3 nM
GACAUCCUCACAAUACAUGAGGAUCACCCAUGUGAAGUGGCCUAGGAUAUUCAAGAGUGGGUCACGAAGAAGGAGGCUGCAGGA | 33.3 nM | 28.3 nM | 
GACCGGACAUCCUAGGAUAUUUAUACUGAUACAUGAGGAUCACCCAUGUUUGGAAACAUCGUACGAAAGAAGGAGGAGACCUCUGA |  |  | apparent Kd [1]: 11.7 nM; apparent Kd [2]: 10.8 nM
GUUAGCACUUAAGGAUAUUGGAAGCGCGUCGUCCAAGAAGGUAAGUUCUUCGUCGACAUGAGGAUCACCCAUGUCAUGCAUGGC | 16.5 nM | 11.8 nM | 
CGUCCCUAGCAGAAGGUUCUUUGGGCUGCAGUGAAAGGAUAUGCCAGCACAUGAGGAUCACCCAUGUCUGUCGGAUGCACCAGA |  |  | apparent Kd [1]: 63.9 nM; apparent Kd [2]: 47 nM
GACGUGUCGCAGAAGGUGGCGAGGAUAGACAUGAGGAUCACCCAUGUGGGACGCGUUAGGUCUGCCAAGGAUAUGCGCAACUCU | 54.3 nM | 28.7 nM | 
AAACUUACAGGAUAUACAUGAGGAUCACCCAUGUAAACGAAACACCAGGUGAUAGUGGGUAGAAGGGAAUAAAC | 22.7 nM | 18.5 nM | 
GCAAGAGAGCAGAAGGUUGAGGGCGUUCCCGUUUACAUGAGGAUCACCCAUGUUGCUAACAUGUCAAAGGAUAUGCCUAACGCU | 70.8 nM | 63.8 nM | 
AACAUUAGAGGAUAUAUCAUCUUUCACAUGAGGAUCACCCAUGUUCCUCAGUGUUAGUGUAUAGAAGGCUAAGACA | 279 nM | 26.9 nM | 
GUUGAGGUGGUAGGAUAUAGUUUACACAUGAGGAUCACCCAUGUAUUCUAGACUUCAAGCCUCACCUAGAAGGACCCGUGCAAA | 4.91 nM | 4.75 nM | 
CAUGCGGCUAGUGAGCGUGGUGAGUAAAGGCGAGGACCGGUACGGCCGCCACUCGAGGCAAGACAUGAGGAUCACCCAUGUUGUA |  |  | apparent Kd (designed as: OFF switch for tryptophan, no ligand): 15.1 nM; apparent Kd (ligand present: tryptophan, designed as: OFF switch for tryptophan): 12.9 nM
AGAACUUUGGUGGAUACCAGCUUCUGGCCAUCCUUCAAAUACAUGAGGAUCACCCAUGUUAGCCCUUGGCAGCCAACAUAGACUG |  |  | apparent Kd (designed as: OFF switch for theophylline, no ligand): 22.4 nM; apparent Kd (ligand present: theophylline, designed as: OFF switch for theophylline): 222 nM
UGAGACAGAGGAUAUACAAAAGGGAAACGAGCACAGAGGAAACAUGAGGAUCACCCAUGUAGAAGGCUGAACAG | 6.99 nM | 19 nM | 

Sequence | apparent Kd [3] | apparent Kd [4] | also measured
CUAACACAUGAGGAUCACCCAUGUUAGGAUAUCAGCUGCAGCGCUCGACUGCAAUUUAUGAGAAGGAACUGUGG | 17.5 nM | 24.2 nM | 
ACGAAAUCUUAAACUUACGCACAUGAGGAUCACCCAUGUCACUAGGAUAUUAAAACAAAACAAUGUAAGAAGGAGUGAGAAAAG |  |  | apparent Kd [1]: 13.6 nM; apparent Kd [2]: 11.8 nM
UCGGGUAAGCAGAAGGCACUAGAUUCUCUUUCAGCGAUAUAACAUGAGGAUCACCCAUGUAGAGGUGAGGAUAUGCAGAAACGC |  |  | apparent Kd [1]: 169 nM; apparent Kd [2]: 83.9 nM
AUGCCUCCACUAGGAUAUUACAUCUACAUUUCCACUUUCAAACAGACAUGAGGAUCACCCAUGUGUAAGAAGGAGUGCCUAGAG |  | 8.45 nM | 
CAAUGAACAUGAGGAUCACCCAUGUAGUAAUGCGAGAAAACGAAGGAUAUAGCGAUACUACAUAGCAAGAAGGUCGCAAACAUA |  |  | apparent Kd [1]: 40.4 nM; apparent Kd [2]: 30.7 nM
ACAUGAGGAUCACCCAUGUACAUUUAUACUGGGAGACUAUCGUAGGAUAUAUGAACAAGCAUUCUAUAGAAGGACGAAAAGAUC | 59.4 nM | 40.4 nM | 
GUGUUCACUGCAGGAUAUGUACAUGAGGAUCACCCAUGUUGAAACGGCUGGAAUCGGCAGAUGAAACAGAAGGGCAUGAAAAUU |  |  | apparent Kd [1]: 12.8 nM; apparent Kd [2]: 9.09 nM
UGGAUUCGACAAGGAUAUGGUAGUCAUAGCACAUGAGGAUCACCCAUGUUAAAGCAAAACAAAGUCCAGAAGGUGUAAGUACGG |  |  | apparent Kd [1]: 11.7 nM; apparent Kd [2]: 9.43 nM
AUUUUAAACAAGAAGGGCUUACGCAAGCUGAGAGCAGGAUAUUGACAUGAGGAUCACCCAUGUAUUAGACCAUAAGAUCCCAUU | 20.5 nM | 20.6 nM | 
CAACGACAUGAGGAUCACCCAUGUGAGGAUAUCUACUUGAUCAGGUAACUGCUUCCGAAGAGAAGGCACGGUGA | 20.4 nM | 19.5 nM | 
UAGGGUCUGUCGCGACAUGAGGAUCACCCAUGUGCUUAGUCAAGAAGGGCGGACAUGCAAAACCCGCAGGAUAUUGUAUGCACU | 254 nM | 59.5 nM | 
GGCUCCGUAGGAUAUCGUAUUAGCGACAUGAGGAUCACCCAUGUUCAUUUGUCCUCAAUACGAGAAGGACGAACUC | 16.1 nM | 18.3 nM | 
UUUCUCAAUGUCAGGAUAUAGAUUUGACAUCCUCACUAGAAGGGACAUGAGGAUCACCCAUGUGUCAAUGCGGC |  | 17.6 nM | 
AUCACUGAGCGAGGAUAUUAUUUCAAAUCAACGACGAUCCUACACAUGAGGAUCACCCAUGUUAGUAAGAAGGCGCGCCAGAUG | 62.5 nM | 93.5 nM | 
UAGAUAUGAGGAUAUACAUGAGGAUCACCCAUGUGGUUAUCAAACGACAUGACAUUUAGUAGAAGGCAAACAUC | 23.5 nM | 21 nM | 
GCAGUUGGUCUCUCACAUGAGGAUCACCCAUGUUCUUAGUUUCAGGAUAUAUGAGCGAAUUGCGGAUAGAAGGGAAACAGUCAC | 41.6 nM | 49.7 nM | 
AUAGCAAAAGUGAGGAUAUUCGACAUAGAACGCAUGAAGAAGGCACAUGAGGAUCACCCAUGUUCUCGUUAGUA | 10.6 nM | 14.1 nM | 
CAUUUCUUCACAGGAUAUGCCGUACAUGAGGAUCACCCAUGUGGGUGGGCGUAGCACUGUAGUGCGCAGAAGGGUGGAUCCGAC | 113 nM | 79.2 nM | 
GUGGCAGGUGUCAGCCACAUGAGGAUCACCCAUGUUACUGAUCAGGAUAUUCGUGUGCGUCGCCGGAAGAAGGGAUUUGGACAU | 123 nM | 64.1 nM | 
UGGAAGUAAGGAUAUCCGCGCGCGGGUUUUGCGCACGCACUGGAGAAGGUACAUGAGGAUCACCCAUGUUCGUC | 9.85 nM | 9.59 nM | 
GGUUGACAUGAGGAUCACCCAUGUGAGGAUAUAACAAGUGGGAGCUCUCCAUGAAAAGUUAGAAGGCACUUGGU | 61.8 nM | 52.9 nM | 
GUACACAUGAGGAUCACCCAUGUACUGGUACGAGGACCGGUACGGCCGCCACUCGCCGAGAUUCAUAACACAUCAGAAAGCUCAC |  |  | apparent Kd [5]: 17.6 nM; apparent Kd [6]: 15.6 nM
CACAUGAGGAUCACCCAUGUUCGUUCACUUCAUGUAAUGAUUAGAAGGUCACGCGCCUAUCUGCUGAAGGAUAUAAUCCCGAAA | 11.1 nM | 10.1 nM | 
CUAGGUCAAGGAUAUACAUGAGGAUCACCCAUGUAAGAACCUAGUAGGGUCGUCCGAGGUAGAAGGUGAGCAUU | 24.9 nM | 19.6 nM | 
GUUAAAGAACGAGGAUAUAUUUGGUGAGGAGUACACAUGAGGAUCACCCAUGUCCAUCCUAUUCCAUAGAAGGCGUAGAGUUUU |  |  | apparent Kd [1]: 6.71 nM; apparent Kd [2]: 6.95 nM
GUAUACAUGAGGAUCACCCAUGUCGUUCUCUUGAGAUGAACAGAGGAUAUGUGAGUAAUAGCGUGACAGAAGGCUGGACAUGAU | 27.7 nM | 16.9 nM | 
AAGGAGUUAGGAUAUCCGUGCGUUGACAUGAGGAUCACCCAUGUGUUGAUAAACCUACUAGGAGAAGGAACGAUAC | 20.7 nM | 15.2 nM | 
